For test [1], the target named is von Hippel-Lindau disease tumor suppressor/Indoleamine 2,3-dioxygenase 1 (Homo sapiens) (UniProt P14902+P40337). Kind of test: Protac activity at IDO1/VHL in IFNgamma-stimulated human U87 cells assessed as IDO1 degradation at 10 uM measured after 24 hrs by Western blotting analysis relative to control. Format: cell-based. The method in brief:
(§1)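 U87 GBM cells primed with human IFNγ 50 ng/mL for 24 h, then exposed to PROTAC at 10 μM for 24 h. Lysates run on western blot; IDO1 bands quantified by densitometry and expressed as percent of normalized IDO1 protein level.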
In general terms: Immunoblotting shows a protein as a band on a membrane.

Test [2] concerns the target Protein cereblon/Indoleamine 2,3-dioxygenase 1 (Homo sapiens, UniProt P14902+Q96SW2). Kind of test: Protac activity at IDO1/CRBN in IFNgamma-stimulated human U87 cells assessed as IDO1 degradation at 10 uM measured after 24 hrs by Western blotting analysis relative to control. Format: cell-based. The method in brief:
as §1

SMILES strings stand for the structures.

Chain of von Hippel-Lindau disease tumor suppressor/Indoleamine 2,3-dioxygenase 1 (Homo sapiens) (P14902 whole entry, looked up): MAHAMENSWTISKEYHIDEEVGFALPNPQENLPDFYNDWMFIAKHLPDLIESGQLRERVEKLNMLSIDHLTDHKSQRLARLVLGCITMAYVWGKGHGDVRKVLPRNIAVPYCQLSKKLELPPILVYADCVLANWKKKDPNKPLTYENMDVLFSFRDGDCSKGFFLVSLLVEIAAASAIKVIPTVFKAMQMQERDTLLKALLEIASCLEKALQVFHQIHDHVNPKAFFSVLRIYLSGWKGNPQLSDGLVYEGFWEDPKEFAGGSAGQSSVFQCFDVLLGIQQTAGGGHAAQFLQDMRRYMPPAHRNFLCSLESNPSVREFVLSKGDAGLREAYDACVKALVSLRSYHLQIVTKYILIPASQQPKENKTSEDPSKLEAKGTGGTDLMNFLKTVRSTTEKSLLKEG
Chain of von Hippel-Lindau disease tumor suppressor/Indoleamine 2,3-dioxygenase 1 (Homo sapiens) (P40337 whole entry, looked up): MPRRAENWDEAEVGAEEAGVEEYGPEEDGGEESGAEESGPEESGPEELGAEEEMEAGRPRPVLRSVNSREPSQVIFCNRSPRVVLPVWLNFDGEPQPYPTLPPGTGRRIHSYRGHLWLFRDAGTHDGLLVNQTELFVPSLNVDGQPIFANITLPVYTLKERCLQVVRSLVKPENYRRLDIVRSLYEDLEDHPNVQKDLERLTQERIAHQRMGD
Chain of Protein cereblon/Indoleamine 2,3-dioxygenase 1 (P14902 whole entry, looked up): as the sequence (P14902 whole entry, looked up) above
Chain of Protein cereblon/Indoleamine 2,3-dioxygenase 1 (Q96SW2 whole entry, looked up): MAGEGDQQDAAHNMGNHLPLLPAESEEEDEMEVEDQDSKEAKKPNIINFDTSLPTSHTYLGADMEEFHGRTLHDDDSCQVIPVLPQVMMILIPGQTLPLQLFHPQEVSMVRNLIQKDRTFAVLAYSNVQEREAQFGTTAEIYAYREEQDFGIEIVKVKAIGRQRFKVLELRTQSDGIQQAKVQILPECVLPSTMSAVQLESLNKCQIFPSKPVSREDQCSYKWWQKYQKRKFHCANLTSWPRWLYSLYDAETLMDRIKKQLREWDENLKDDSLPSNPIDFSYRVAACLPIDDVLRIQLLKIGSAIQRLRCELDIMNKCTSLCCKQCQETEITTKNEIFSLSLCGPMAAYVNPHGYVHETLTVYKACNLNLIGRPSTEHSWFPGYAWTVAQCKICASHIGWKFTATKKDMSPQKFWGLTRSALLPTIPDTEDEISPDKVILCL

`Cc1ncsc1-c1ccc(CNC(=O)[C@@H]2C[C@@H](O)CN2C(=O)[C@@H](NC(=O)C2(F)CC2)C(C)(C)C)c(OCCOCCOCCOCCOc2cc(NC(=O)[C@H](C)[C@H]3CC[C@@H](c4ccnc5ccc(F)cc54)CC3)ccc2Cl)c1`: the Activity in test [1] is 0%. For `Cc1ncsc1-c1ccc(CNC(=O)[C@@H]2C[C@@H](O)CN2C(=O)[C@@H](NC(=O)C2(F)CC2)C(C)(C)C)c(OCCOCCC(=O)N2CCC(Oc3ccc(NC(=O)[C@H](C)[C@H]4CC[C@@H](c5ccnc6ccc(F)cc65)CC4)cc3)CC2)c1`, in test [1], the Activity worked out at 72%.

Turning to `Cc1ncsc1-c1ccc(CNC(=O)[C@@H]2C[C@@H](O)CN2C(=O)[C@@H](NC(=O)C2(F)CC2)C(C)(C)C)c(OCCOCCOCCC(=O)N2CC(Oc3ccc(NC(=O)[C@H](C)[C@H]4CC[C@@H](c5ccnc6ccc(F)cc65)CC4)cc3)C2)c1`, the Activity in test [1] is 91%. The same measure, in the same setting: then `Cc1ncsc1-c1ccc(CNC(=O)[C@@H]2C[C@@H](O)CN2C(=O)[C@@H](NC(=O)C2(F)CC2)C(C)(C)C)c(OCCOCCOCCCN2CCC(Oc3ccc(NC(=O)[C@H](C)[C@H]4CC[C@@H](c5ccnc6ccc(F)cc65)CC4)cc3)CC2)c1`, with 0%; and `Cc1ncsc1-c1ccc(CNC(=O)[C@@H]2C[C@@H](O)CN2C(=O)[C@@H](NCCOCCOCCOCCOc2ccc(NC(=O)[C@H](C)[C@H]3CC[C@@H](c4ccnc5ccc(F)cc54)CC3)cc2)C(C)(C)C)cc1`, with 0%.

Turning to `Cc1ncsc1-c1ccc(CNC(=O)[C@@H]2C[C@@H](O)CN2C(=O)[C@@H](NC(=O)C2(F)CC2)C(C)(C)C)c(OCCOCCCN2CCC(Oc3ccc(NC(=O)[C@H](C)[C@H]4CC[C@@H](c5ccnc6ccc(F)cc65)CC4)cc3)CC2)c1`, the Activity in test [1] stood at 0%. Still for that read-out and setting: to `Cc1ncsc1-c1ccc(CNC(=O)[C@@H]2C[C@@H](O)CN2C(=O)[C@@H](NC(=O)C2(F)CC2)C(C)(C)C)c(OCCOCCOc2cc(NC(=O)[C@H](C)[C@H]3CC[C@@H](c4ccnc5ccc(F)cc54)CC3)ccc2Cl)c1` belongs 23%; to `Cc1ncsc1-c1ccc(CNC(=O)[C@@H]2C[C@@H](O)CN2C(=O)[C@@H](NC(=O)C2(F)CC2)C(C)(C)C)c(OCCOCCOCCOc2ccc(NC(=O)[C@H](C)[C@H]3CC[C@@H](c4ccnc5ccc(F)cc54)CC3)cc2)c1`, 0%; to `Cc1ncsc1-c1ccc(CNC(=O)[C@@H]2C[C@@H](O)CN2C(=O)[C@@H](NCCOCCOCCOCCOCCOc2cc(NC(=O)[C@H](C)[C@H]3CC[C@@H](c4ccnc5ccc(F)cc54)CC3)ccc2Cl)C(C)(C)C)cc1`, 0%. Still for that read-out and setting: then `Cc1ncsc1-c1ccc(CNC(=O)[C@@H]2C[C@@H](O)CN2C(=O)[C@@H](NC(=O)C2(F)CC2)C(C)(C)C)c(OCCOCCOCCOc2cc(NC(=O)[C@H](C)[C@H]3CC[C@@H](c4ccnc5ccc(F)cc54)CC3)ccc2Cl)c1`, with 0%; and `Cc1ncsc1-c1ccc(CNC(=O)[C@@H]2C[C@@H](O)CN2C(=O)[C@@H](NC(=O)C2(F)CC2)C(C)(C)C)c(OCCCCCCCOc2ccc(NC(=O)[C@H](C)[C@H]3CC[C@@H](c4ccnc5ccc(F)cc54)CC3)cc2)c1`, with 41%. In the case of `Cc1ncsc1-c1ccc(CNC(=O)[C@@H]2C[C@@H](O)CN2C(=O)[C@@H](NCCCCCCCOc2ccc(NC(=O)[C@H](C)[C@H]3CC[C@@H](c4ccnc5ccc(F)cc54)CC3)cc2)C(C)(C)C)cc1`, in test [1], the Activity is 0%. Still for that read-out and setting: to `Cc1ncsc1-c1ccc(CNC(=O)[C@@H]2C[C@@H](O)CN2C(=O)[C@@H](NCCOCCOCCOc2ccc(NC(=O)[C@H](C)[C@H]3CC[C@@H](c4ccnc5ccc(F)cc54)CC3)cc2)C(C)(C)C)cc1` belongs 0%. On the same count and under the same terms, to `Cc1ncsc1-c1ccc(CNC(=O)[C@@H]2C[C@@H](O)CN2C(=O)[C@@H](NC(=O)C2(F)CC2)C(C)(C)C)c(OCCOCCC(=O)N2CC(Oc3ccc(NC(=O)[C@H](C)[C@H]4CC[C@@H](c5ccnc6ccc(F)cc65)CC4)cc3)C2)c1` belongs 20%; to `Cc1ncsc1-c1ccc(CNC(=O)[C@@H]2C[C@@H](O)CN2C(=O)[C@@H](NCCOCCOCCOCCOCCOc2ccc(NC(=O)[C@H](C)[C@H]3CC[C@@H](c4ccnc5ccc(F)cc54)CC3)cc2)C(C)(C)C)cc1`, 0%. `C[C@@H](C(=O)Nc1ccc(OCCCCCCCCCCOc2cccc3c2C(=O)N(C2CCC(=O)NC2=O)C3=O)cc1)[C@H]1CC[C@@H](c2ccnc3ccc(F)cc32)CC1` (stereo not given in full): the Activity in test [2] came to 0%. The same measure, in the same setting: then `C[C@@H](C(=O)Nc1ccc(Cl)c(OCCOCCOCCOCCNC(=O)COc2cccc3c2C(=O)N(C2CCC(=O)NC2=O)C3=O)c1)[C@H]1CC[C@@H](c2ccnc3ccc(F)cc32)CC1` (stereo not given in full), with 0%.

As to `C[C@@H](C(=O)Nc1ccc(OC2CN(C(=O)CCOCCOc3cccc4c3C(=O)N(C3CCC(=O)NC3=O)C4=O)C2)cc1)[C@H]1CC[C@@H](c2ccnc3ccc(F)cc32)CC1` (stereo not given in full), the Activity in test [2] worked out at 86%. On the same count and under the same terms, then `C[C@@H](C(=O)Nc1ccc(OCCOCCOCCOCCNC(=O)COc2cccc3c2C(=O)N(C2CCC(=O)NC2=O)C3=O)cc1)[C@H]1CC[C@@H](c2ccnc3ccc(F)cc32)CC1` (stereo not given in full), with 0%; and `C[C@@H](C(=O)Nc1ccc(OCCCCNc2cccc3c2C(=O)N(C2CCC(=O)NC2=O)C3=O)cc1)[C@H]1CC[C@@H](c2ccnc3ccc(F)cc32)CC1` (stereo not given in full), with 0%; and `C[C@@H](C(=O)Nc1ccc(OC2CCN(C(=O)CCOCCOc3cccc4c3C(=O)N(C3CCC(=O)NC3=O)C4=O)CC2)cc1)[C@H]1CC[C@@H](c2ccnc3ccc(F)cc32)CC1` (stereo not given in full), with 45%.

As for `C[C@@H](C(=O)Nc1ccc(Cl)c(OCCCCCCCCCNC(=O)COc2cccc3c2C(=O)N(C2CCC(=O)NC2=O)C3=O)c1)[C@H]1CC[C@@H](c2ccnc3ccc(F)cc32)CC1` (stereo not given in full), the Activity in test [2] stood at 0%. The same measure, in the same setting: then `C[C@@H](C(=O)Nc1ccc(Cl)c(OCCOCCOCCOCCOc2cccc3c2C(=O)N(C2CCC(=O)NC2=O)C3=O)c1)[C@H]1CC[C@@H](c2ccnc3ccc(F)cc32)CC1` (stereo not given in full), with 13%. On the same count and under the same terms, to `C[C@@H](C(=O)Nc1ccc(Cl)c(OCCOCCOCCNC(=O)COc2cccc3c2C(=O)N(C2CCC(=O)NC2=O)C3=O)c1)[C@H]1CC[C@@H](c2ccnc3ccc(F)cc32)CC1` (stereo not given in full) belongs 40%; to `C[C@@H](C(=O)Nc1ccc(Cl)c(OCCCCCCNC(=O)COc2cccc3c2C(=O)N(C2CCC(=O)NC2=O)C3=O)c1)[C@H]1CC[C@@H](c2ccnc3ccc(F)cc32)CC1` (stereo not given in full), 0%. Same read-out and setting: then `C[C@@H](C(=O)Nc1ccc(OC2CN(CCCOCCOCCNC(=O)COc3cccc4c3C(=O)N(C3CCC(=O)NC3=O)C4=O)C2)cc1)[C@H]1CC[C@@H](c2ccnc3ccc(F)cc32)CC1` (stereo not given in full), with 0%; and `C[C@@H](C(=O)Nc1ccc(OC2CN(C(=O)CCOCCOCCOc3cccc4c3C(=O)N(C3CCC(=O)NC3=O)C4=O)C2)cc1)[C@H]1CC[C@@H](c2ccnc3ccc(F)cc32)CC1` (stereo not given in full), with 74%; and `C[C@@H](C(=O)Nc1ccc(Cl)c(OCCCNc2cccc3c2C(=O)N(C2CCC(=O)NC2=O)C3=O)c1)[C@H]1CC[C@@H](c2ccnc3ccc(F)cc32)CC1` (stereo not given in full), with 36%.

Turning to `C[C@@H](C(=O)Nc1ccc(Cl)c(OCCCCCCOc2cccc3c2C(=O)N(C2CCC(=O)NC2=O)C3=O)c1)[C@H]1CC[C@@H](c2ccnc3ccc(F)cc32)CC1` (stereo not given in full), the Activity in test [2] came to 0%. Take `C[C@@H](C(=O)Nc1ccc(OCCOCCOCCOCCOCCOc2cccc3c2C(=O)N(C2CCC(=O)NC2=O)C3=O)cc1)[C@H]1CC[C@@H](c2ccnc3ccc(F)cc32)CC1` (stereo not given in full): the Activity in test [2] worked out at 0%.

Values taken from ChEMBL document CHEMBL5150051, “Identification and Characterization of a Novel Indoleamine 2,3-Dioxygenase 1 Protein Degrader for Glioblastoma” (J Med Chem, 2022).
